# Experimental data gathered from unrelated publications.
# Compare with care: the assays were run in different laboratories.
# Target: STE20-like serine/threonine-protein kinase (SLK, Homo sapiens, UniProt Q9H2G2)
Compound,effect on,mode,method,cells,concentration,quantity,result
O=C(Nc1cnn(-c2csc(C(=O)NC3COC3)c2)c1)Nc1c(F)cccc1Cl,enzyme activity,inhibitor,,,5 µM,remaining activity,95%
CO[C@@H](C)c1c(Nc2ccc([C@H](N(C)C(=O)C3CCS(=O)(=O)CC3)C(F)(F)F)cc2)cnc2cc(Cl)nn12,cell-free assay,,competition with immobilised ligand,,1 µM,remaining binding,81%
Cn1c2c(c3ccc(Cl)c(Cl)c31)C(C#N)C1(CCOCC1)NC2=O (stereo not shown),thermal stability,,DSF,,10 µM,ΔTm,-0.4 °C
O=C1NC(=O)c2cc(Nc3ccc(F)cc3)c(Nc3ccc(F)cc3)cc21,cell-free assay,,,,0.5 µM,remaining signal,65.5%
Cc1c(C(=O)O)cc(-c2ccc(C3CCNCC3)cc2)c2ccc(-c3ccc(C(F)(F)F)cc3)cc12,binding,,competition with immobilised ligand,,1 µM,remaining binding,100%
CC(C)(O)[C@H]1CC[C@H](Nc2ccc3ncc(-c4cccc(C(F)(F)F)c4)n3n2)CC1,enzyme activity,inhibitor,,,1 µM,remaining activity,71.5%
CCN1CCN(Cc2ccc(NC(=O)c3ccc(C)c(Oc4ccnc5[nH]ccc45)c3)cc2C(F)(F)F)CC1,target engagement in cells,inhibitor,chemoproteomics,Huh-7,1 µM,inhibition,-70.4%
Cn1c2c(c3ccccc31)C(C#N)C(C)(C)NC2=O (stereo not shown),thermal stability,,DSF,,10 µM,ΔTm,-0.1 °C
O=C1CCc2cc(Nc3cc(OC4CCOCC4)c([N+](=O)[O-])cc3Cl)ccc2N1,cell-free assay,,competition with immobilised ligand,,1 µM,remaining binding,100%
O=C(Nc1cnn(-c2csc(C(=O)NC3COC3)c2)c1)Nc1ccccc1Cl,enzyme activity,inhibitor,,,5 µM,remaining activity,89.7%
Cc1ccc(C(=O)Nc2ccc(CN3CCN(C)CC3)c(C(F)(F)F)c2)cc1C#Cc1cnc2cccnn12,enzyme activity,inhibitor,,,23.5 nM,remaining activity,7%
Cc1ccc(NC(=O)c2ccc(CN3CCN(C)CC3)cc2)cc1Nc1nc(-c2cccnc2)cs1,cell-free assay,,,,0.5 µM,remaining signal,92.4%
Cc1c[nH]c2nccc(Oc3c(F)cc(Nc4cc(Cl)nc(N)n4)cc3F)c12,cell-free assay,,competition with immobilised ligand,,0.1 µM,remaining binding,97%
O=C1Nc2ccc(Cl)cc2C1=Cc1cc(Cl)c(O)c(Cl)c1,cell-free assay,,,,0.5 µM,remaining signal,95.3%
CC(C)(C)c1nc2c(s1)c1nc(N)ncc1c1ccc(NS(=O)(=O)c3c(F)cccc3F)c(F)c12,enzyme activity,inhibitor,radiometric,,1 µM,remaining activity,95%
Nc1cnc(N2CCc3cc(S(=O)(=O)Nc4c(F)cc(Cl)cc4F)cc(N4CCCC4=O)c32)nc1,cell-free assay,,competition with immobilised ligand,,1 µM,remaining binding,100%
CNC(=O)c1cc(Oc2ccc(NC(=O)Nc3ccc(Cl)c(C(F)(F)F)c3)cc2)ccn1,cell-free assay,,,,0.5 µM,remaining signal,96.8%
COc1cc2nccc(Oc3ccc(NC(=O)Nc4ccc(F)cc4F)c(F)c3)c2cc1OC,thermal stability,,DSF,,10 µM,ΔTm,5 to 10 °C
CN1CCN(c2cnc3c(C4CCN(C(=O)c5ccc(OC(F)(F)F)cc5N)CC4)ncnc3c2)CC1,cell-free assay,,competition with immobilised ligand,,1 µM,remaining binding,96%
COc1cc(-c2cc(-c3ccc(N4CCNCC4)cc3)cnc2C)cc(OC)c1OC,enzyme activity,inhibitor,,,0.1 µM,inhibition,12%
CN(C)CC#Cc1ccc(OCCCc2sc(N3CCc4cccc(C(=O)Nc5nc6ccccc6s5)c4C3)nc2C(=O)O)c(F)c1,cell-free assay,,competition with immobilised ligand,,1 µM,remaining binding,100%
Cn1c2c(Cl)c(Cl)ccc2c2cn[nH]c(=O)c21,thermal stability,,DSF,,10 µM,ΔTm,0.4 °C
CCS(=O)(=O)c1cc2cc(C[C@](O)(CC(C)(C)c3ccc(F)cc3C(N)=O)C(F)(F)F)[nH]c2cn1,cell-free assay,,competition with immobilised ligand,,1 µM,remaining binding,100%
Cn1c2c(Cl)c(Cl)ccc2c2cc[nH]c(=O)c21,thermal stability,,DSF,,10 µM,ΔTm,0.2 °C
CCOc1cc(-c2nncn2C)ccc1Nc1ncc2cc(C)nc(NCC(C)(C)C)c2n1,cell-free assay,,TR-FRET,,1 µM,inhibition,≤ 15%
